According to ChEMBL document CHEMBL6071131, “New substituted benzoxazine derivatives as potent inducers of membrane permeability and cell death” (Bioorg Med Chem, 2024):

Key:
[1] = tested on: MCF7; test: Antiproliferative activity against human MCF7 cells incubated for 72 hrs by SRB assay; format: functional, cell-based; conditions: MCF7, 72 h
Method in brief: (§1)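 Sulforhodamine B colorimetric read-out after 72 h drug exposure. Cells kept in DMEM with 10 % FBS and 1 % penicillin/streptomycin at 37 °C under 5 % CO₂, mycoplasma-checked, passaged under 6 months. Compounds given from DMSO stocks diluted in medium, final DMSO ≤ 0.1 % v/v, with DMSO-only parallel cultures as controls. IC50 reported as mean ± SD of three independent determinations, each run in duplicate.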

[2] = tested on: HCT-116; test: Antiproliferative activity against human HCT-116 cells incubated for 72 hrs by SRB assay; format: functional, cell-based; conditions: HCT-116, 72 h; method in brief: as §1
[3] = organism: Homo sapiens; test: Inhibition of human AKT assessed as residual activity at 50 uM relative to control
Method in brief: (§2)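 Residual kinase activity determined with each compound at 5×10⁻⁶ and 5×10⁻⁵ M, in singlicate per kinase assay, expressed relative to uninhibited control.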

[4] = target: Mitogen-activated protein kinase 8 (Homo sapiens) (UniProt P45983); test: Inhibition of human JNK1 assessed as residual activity at 50 uM relative to control; method in brief: as §2
Sequence of Mitogen-activated protein kinase 8 (Homo sapiens) (P45983 whole entry): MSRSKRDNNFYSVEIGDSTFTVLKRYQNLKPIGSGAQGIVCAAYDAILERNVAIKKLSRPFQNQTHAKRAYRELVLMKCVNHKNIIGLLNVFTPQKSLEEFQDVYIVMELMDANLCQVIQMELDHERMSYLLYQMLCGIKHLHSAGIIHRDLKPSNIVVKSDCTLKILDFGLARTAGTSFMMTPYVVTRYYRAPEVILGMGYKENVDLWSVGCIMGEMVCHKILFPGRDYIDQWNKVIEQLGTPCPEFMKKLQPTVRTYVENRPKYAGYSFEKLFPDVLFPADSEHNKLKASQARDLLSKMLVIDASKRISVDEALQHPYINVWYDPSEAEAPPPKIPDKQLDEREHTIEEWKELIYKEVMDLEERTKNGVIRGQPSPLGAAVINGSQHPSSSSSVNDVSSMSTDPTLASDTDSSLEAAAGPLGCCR

[5] = target: Epidermal growth factor receptor (Homo sapiens) (UniProt P00533); test: Inhibition of human EGFR assessed as residual activity at 5 uM relative to control; method in brief: as §2
Sequence of Epidermal growth factor receptor (Homo sapiens) (P00533 whole entry): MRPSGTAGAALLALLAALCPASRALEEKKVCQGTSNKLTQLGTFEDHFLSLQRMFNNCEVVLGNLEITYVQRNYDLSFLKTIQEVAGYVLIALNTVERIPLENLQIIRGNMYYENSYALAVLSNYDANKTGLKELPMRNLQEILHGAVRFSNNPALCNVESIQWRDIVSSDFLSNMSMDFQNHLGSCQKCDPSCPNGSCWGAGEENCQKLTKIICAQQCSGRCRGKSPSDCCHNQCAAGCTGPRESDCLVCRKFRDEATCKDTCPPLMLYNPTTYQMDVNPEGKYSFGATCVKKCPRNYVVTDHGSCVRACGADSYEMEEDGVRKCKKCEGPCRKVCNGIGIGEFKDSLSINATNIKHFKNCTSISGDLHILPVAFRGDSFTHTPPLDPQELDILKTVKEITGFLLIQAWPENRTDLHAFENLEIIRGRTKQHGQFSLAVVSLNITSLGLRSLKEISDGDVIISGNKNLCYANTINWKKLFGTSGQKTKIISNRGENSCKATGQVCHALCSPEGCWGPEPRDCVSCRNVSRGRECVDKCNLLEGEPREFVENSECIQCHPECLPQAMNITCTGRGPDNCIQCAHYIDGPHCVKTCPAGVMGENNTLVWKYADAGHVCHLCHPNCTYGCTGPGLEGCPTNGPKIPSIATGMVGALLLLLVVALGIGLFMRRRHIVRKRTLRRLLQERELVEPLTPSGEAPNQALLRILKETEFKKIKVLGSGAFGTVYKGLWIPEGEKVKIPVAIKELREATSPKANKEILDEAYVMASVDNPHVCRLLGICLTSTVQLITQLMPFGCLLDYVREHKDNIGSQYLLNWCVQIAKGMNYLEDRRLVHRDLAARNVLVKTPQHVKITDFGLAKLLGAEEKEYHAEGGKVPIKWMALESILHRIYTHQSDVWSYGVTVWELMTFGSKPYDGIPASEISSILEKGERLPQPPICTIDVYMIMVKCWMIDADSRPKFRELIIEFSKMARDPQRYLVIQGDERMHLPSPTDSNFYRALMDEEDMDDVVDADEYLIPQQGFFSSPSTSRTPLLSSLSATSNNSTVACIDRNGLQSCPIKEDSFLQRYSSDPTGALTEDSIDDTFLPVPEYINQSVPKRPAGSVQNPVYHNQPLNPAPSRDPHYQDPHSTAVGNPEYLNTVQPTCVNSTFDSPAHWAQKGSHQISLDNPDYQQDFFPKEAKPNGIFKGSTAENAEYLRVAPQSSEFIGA

[6] = target: 5'-AMP-activated protein kinase catalytic subunit alpha-1 (Homo sapiens) (UniProt Q13131); test: Inhibition of human AMPK alpha-1 assessed as residual activity at 5 uM relative to control; method in brief: as §2
Sequence of 5'-AMP-activated protein kinase catalytic subunit alpha-1 (Homo sapiens) (Q13131 whole entry, looked up): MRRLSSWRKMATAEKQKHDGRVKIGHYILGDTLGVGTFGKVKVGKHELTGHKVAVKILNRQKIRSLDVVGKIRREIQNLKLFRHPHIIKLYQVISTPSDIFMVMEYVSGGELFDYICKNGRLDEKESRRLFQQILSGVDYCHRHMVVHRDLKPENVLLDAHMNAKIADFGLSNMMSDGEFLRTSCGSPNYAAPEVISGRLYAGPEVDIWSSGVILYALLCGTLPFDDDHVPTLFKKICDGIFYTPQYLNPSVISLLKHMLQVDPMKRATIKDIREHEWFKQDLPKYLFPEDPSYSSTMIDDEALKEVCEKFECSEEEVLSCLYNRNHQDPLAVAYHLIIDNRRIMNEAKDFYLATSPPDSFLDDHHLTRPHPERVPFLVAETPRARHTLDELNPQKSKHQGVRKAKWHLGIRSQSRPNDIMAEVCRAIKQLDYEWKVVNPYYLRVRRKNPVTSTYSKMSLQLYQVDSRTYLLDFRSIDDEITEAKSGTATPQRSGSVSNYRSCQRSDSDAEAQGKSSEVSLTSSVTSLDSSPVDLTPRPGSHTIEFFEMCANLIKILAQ

[7] = target: Mitogen-activated protein kinase 1 (Homo sapiens) (UniProt P28482); test: Inhibition of human ERK2 assessed as residual activity at 5 uM relative to control; method in brief: as §2
Sequence of Mitogen-activated protein kinase 1 (Homo sapiens) (P28482 whole entry): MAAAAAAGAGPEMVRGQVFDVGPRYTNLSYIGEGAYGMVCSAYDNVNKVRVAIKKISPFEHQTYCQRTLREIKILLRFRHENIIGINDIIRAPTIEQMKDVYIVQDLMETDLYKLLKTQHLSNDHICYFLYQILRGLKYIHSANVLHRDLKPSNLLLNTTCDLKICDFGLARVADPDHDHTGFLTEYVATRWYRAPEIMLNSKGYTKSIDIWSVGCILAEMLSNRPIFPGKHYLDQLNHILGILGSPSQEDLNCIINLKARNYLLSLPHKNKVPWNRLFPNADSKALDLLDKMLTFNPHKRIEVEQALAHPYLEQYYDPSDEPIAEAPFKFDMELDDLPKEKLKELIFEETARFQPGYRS

[8] = organism: Homo sapiens; test: Inhibition of human AKT assessed as residual activity at 5 uM relative to control; method in brief: as §2
[9] = target: T1, LKB1-STRAD-MO25 complex (Homo sapiens) (UniProt Q15831+Q7RTN6+Q9Y376); test: Inhibition of human LKB1/MO25/STRADalpha assessed as residual activity at 50 uM relative to control; format: protein-complex assay; method in brief: as §2
[10] = target: Receptor tyrosine-protein kinase erbB-2 (Homo sapiens) (UniProt P04626); test: Inhibition of human HER2 assessed as residual activity at 50 uM relative to control; method in brief: as §2
Sequence of Receptor tyrosine-protein kinase erbB-2 (Homo sapiens) (P04626 whole entry): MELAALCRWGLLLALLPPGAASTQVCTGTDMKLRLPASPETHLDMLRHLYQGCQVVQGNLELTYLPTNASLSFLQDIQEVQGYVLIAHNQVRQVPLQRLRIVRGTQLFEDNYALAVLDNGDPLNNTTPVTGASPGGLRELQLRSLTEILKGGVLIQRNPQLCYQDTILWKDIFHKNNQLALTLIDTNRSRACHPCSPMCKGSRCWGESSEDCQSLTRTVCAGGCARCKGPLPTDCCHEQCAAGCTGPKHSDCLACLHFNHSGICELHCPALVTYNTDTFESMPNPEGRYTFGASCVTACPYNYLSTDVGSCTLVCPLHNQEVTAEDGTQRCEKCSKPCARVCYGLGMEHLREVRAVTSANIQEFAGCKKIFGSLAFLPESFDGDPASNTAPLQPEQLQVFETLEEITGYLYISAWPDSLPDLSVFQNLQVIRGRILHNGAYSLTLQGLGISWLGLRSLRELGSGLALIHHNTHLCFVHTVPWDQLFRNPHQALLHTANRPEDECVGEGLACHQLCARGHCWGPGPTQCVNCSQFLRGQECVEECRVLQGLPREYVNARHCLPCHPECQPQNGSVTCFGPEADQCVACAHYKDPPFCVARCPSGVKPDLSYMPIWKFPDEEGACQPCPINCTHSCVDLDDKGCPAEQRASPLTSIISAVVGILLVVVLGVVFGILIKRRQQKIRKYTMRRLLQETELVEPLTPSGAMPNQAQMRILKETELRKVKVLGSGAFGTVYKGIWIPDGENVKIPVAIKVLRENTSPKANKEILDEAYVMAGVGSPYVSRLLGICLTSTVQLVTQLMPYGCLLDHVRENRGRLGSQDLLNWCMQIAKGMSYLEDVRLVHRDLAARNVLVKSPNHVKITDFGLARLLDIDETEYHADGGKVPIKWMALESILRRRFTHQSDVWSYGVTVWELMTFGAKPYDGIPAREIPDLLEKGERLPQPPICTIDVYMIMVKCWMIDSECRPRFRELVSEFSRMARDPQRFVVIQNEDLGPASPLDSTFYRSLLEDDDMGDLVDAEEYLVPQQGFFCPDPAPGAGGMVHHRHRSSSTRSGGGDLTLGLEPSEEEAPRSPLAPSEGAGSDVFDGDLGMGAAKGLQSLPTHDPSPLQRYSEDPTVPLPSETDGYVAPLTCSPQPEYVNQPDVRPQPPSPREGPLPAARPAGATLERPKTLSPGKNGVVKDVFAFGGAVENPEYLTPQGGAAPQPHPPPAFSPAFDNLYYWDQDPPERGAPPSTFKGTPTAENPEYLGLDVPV

[11] = target: Mitogen-activated protein kinase 1 (Homo sapiens) (UniProt P28482); test: Inhibition of human ERK2 assessed as residual activity at 50 uM relative to control; method in brief: as §2
[12] = target: Mitogen-activated protein kinase 14 (Homo sapiens) (UniProt Q16539); test: Inhibition of human P38-alpha assessed as residual activity at 5 uM relative to control; method in brief: as §2
Sequence of Mitogen-activated protein kinase 14 (Homo sapiens) (Q16539 whole entry): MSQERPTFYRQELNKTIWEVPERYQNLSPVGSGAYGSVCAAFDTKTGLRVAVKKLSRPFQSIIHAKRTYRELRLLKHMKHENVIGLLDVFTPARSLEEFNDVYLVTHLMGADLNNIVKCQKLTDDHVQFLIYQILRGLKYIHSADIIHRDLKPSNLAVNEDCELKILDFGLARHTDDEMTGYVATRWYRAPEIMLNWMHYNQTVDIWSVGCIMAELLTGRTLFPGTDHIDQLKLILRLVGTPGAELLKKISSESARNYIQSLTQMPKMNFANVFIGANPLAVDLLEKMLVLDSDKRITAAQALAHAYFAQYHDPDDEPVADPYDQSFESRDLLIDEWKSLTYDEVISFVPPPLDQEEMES

[13] = target: Receptor tyrosine-protein kinase erbB-2 (Homo sapiens) (UniProt P04626); test: Inhibition of human HER2 assessed as residual activity at 5 uM relative to control; method in brief: as §2
[14] = target: Epidermal growth factor receptor (Homo sapiens) (UniProt P00533); test: Inhibition of human EGFR assessed as residual activity at 50 uM relative to control; method in brief: as §2
[15] = target: Mitogen-activated protein kinase 14 (Homo sapiens) (UniProt Q16539); test: Inhibition of human P38-alpha assessed as residual activity at 50 uM relative to control; method in brief: as §2
[16] = target: T1, LKB1-STRAD-MO25 complex (Homo sapiens); test: Inhibition of human LKB1/MO25/STRADalpha assessed as residual activity at 5 uM relative to control; format: protein-complex assay; method in brief: as §2
[17] = target: 5'-AMP-activated protein kinase catalytic subunit alpha-1 (Homo sapiens) (UniProt Q13131); test: Inhibition of human AMPK alpha-1 assessed as residual activity at 50 uM relative to control; method in brief: as §2
[18] = target: Mitogen-activated protein kinase 8 (Homo sapiens) (UniProt P45983); test: Inhibition of human JNK1 assessed as residual activity at 5 uM relative to control; method in brief: as §2

Structure (SMILES)	IC50 [1] [µM]	IC50 [2] [µM]	Activity [3] [%]	Activity [4] [%]	Activity [5] [%]	Activity [6] [%]	Activity [7] [%]	Activity [8] [%]	Activity [9] [%]	Activity [10] [%]	Activity [11] [%]	Activity [12] [%]	Activity [13] [%]	Activity [14] [%]	Activity [15] [%]	Activity [16] [%]	Activity [17] [%]	Activity [18] [%]
Cc1ccc(S(=O)(=O)N2CC(CCn3cnc4c(C(F)(F)F)ncnc43)Oc3cc(Cl)ccc32)cc1 (centres undefined)	23	13.6	–	–	–	–	–	–	–	–	–	–	–	–	–	–	–	–
Cc1ccc(S(=O)(=O)N2CC(CCn3cnc4c(Br)ncnc43)Oc3cc(Cl)ccc32)cc1 (centres undefined)	6.77	12.8	99	47	108	90	90	94	129	65	68	91	84	64	112	94	73	89
Cc1ccc(S(=O)(=O)N2CC(CCn3cnc4c(Cl)ncnc43)Oc3ccc(C)cc32)cc1 (centres undefined)	12.9	23.8	–	–	–	–	–	–	–	–	–	–	–	–	–	–	–	–
Cc1ccc(S(=O)(=O)N2CC(CCn3cnc4c(Cl)ncnc43)Oc3cc(Cl)ccc32)cc1 (centres undefined)	11.2	14.8	–	–	–	–	–	–	–	–	–	–	–	–	–	–	–	–

The next lines start with the values.

IC50 [1] [µM]	IC50 [2] [µM]	Activity [3] [%]	Activity [4] [%]	Activity [5] [%]	Activity [6] [%]	Activity [7] [%]	Activity [8] [%]	Activity [9] [%]	Activity [10] [%]	Activity [11] [%]	Activity [12] [%]	Activity [13] [%]	Activity [14] [%]	Activity [15] [%]	Activity [16] [%]	Activity [17] [%]	Activity [18] [%]	Structure (SMILES)
5.52	7.85	87	44	94	86	86	95	95	63	66	97	78	59	59	98	70	88	Cc1ccc(S(=O)(=O)N2CC(CCn3cnc4c(Cl)nc(Cl)nc43)Oc3ccc(Br)cc32)cc1 (centres undefined)
7.31	16.4	–	–	–	–	–	–	–	–	–	–	–	–	–	–	–	–	Cc1ccc(S(=O)(=O)N2CC(CCn3cnc4c(Br)ncnc43)Oc3ccc(Br)cc32)cc1 (centres undefined)
